Data: ChEMBL document CHEMBL1158610, “5-arylamino-1,2,4-triazin-6(1H)-one CRF1 receptor antagonists” (Bioorg Med Chem Lett, 2010)

Assays:
[1] = biological target: T1, Corticotropin-releasing factor receptor 1 (Rattus norvegicus, UniProt P35353); assay: Displacement of [125I]Tyr-ovine CRF from rat CRF1 receptor
T1 sequence (P35353 whole entry): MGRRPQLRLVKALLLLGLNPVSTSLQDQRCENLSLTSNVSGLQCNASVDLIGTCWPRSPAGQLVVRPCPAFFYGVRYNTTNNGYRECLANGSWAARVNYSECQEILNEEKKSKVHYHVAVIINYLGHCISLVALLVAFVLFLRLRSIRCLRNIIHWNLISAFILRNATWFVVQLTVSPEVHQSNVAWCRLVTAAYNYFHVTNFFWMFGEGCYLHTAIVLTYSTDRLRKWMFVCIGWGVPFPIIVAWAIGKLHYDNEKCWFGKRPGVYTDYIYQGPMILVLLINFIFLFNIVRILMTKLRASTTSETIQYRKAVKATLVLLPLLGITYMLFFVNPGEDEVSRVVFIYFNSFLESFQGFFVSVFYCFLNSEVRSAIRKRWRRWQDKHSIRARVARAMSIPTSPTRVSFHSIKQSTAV
Summary of the method: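 Rat frontal cortex homogenate; inhibition of specific [¹²⁵I]Tyr-ovine-CRF binding measured across a titration of test compound to give IC50. Values are means of three experiments, with standard deviation.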

[2] = system: Liver microsomes; assay: Metabolic stability in rat liver microsome assessed as compound remaining; format: ADME
[3] = system: Liver microsomes; assay: Metabolic stability in human liver microsome assessed as compound remaining; format: ADME
[4] = biological target: T2, Corticotropin-releasing factor receptor 1 (Rattus norvegicus) (UniProt P35353); assay: Displacement of [125]sauvagin from CRF1 receptor in rat parietal cortex
T2 sequence (whole entry): T1 sequence (P35353 whole entry)

Compound	IC50 [1] [nM]	further results
COC[C@H](C1CC1)n1nc(C)nc(Nc2ccc(OC)nc2C(F)(F)F)c1=O	15	
CCC(C1CC1)n1nc(C)nc(Nc2cc(OC)c(C#N)cc2C)c1=O (configuration not stated)	13	
COCC(C1CC1)n1nc(C)nc(Nc2c(Cl)cc(C(F)(F)F)cc2Cl)c1=O (configuration not stated)	11	
COc1cc(Cl)c(Nc2nc(C)nn([C@H](C)C3CC3)c2=O)c(Cl)c1	8.3	
Cc1nc(Nc2c(Cl)cc(C(F)(F)F)cc2Cl)c(=O)n(C(C)C2CC2)n1 (configuration not stated)	14	
COC[C@@H](C1CC1)n1nc(C)nc(Nc2c(Cl)cc(OC(F)F)cc2Cl)c1=O	23	
Cc1nc(Nc2c(Cl)cc(OC(F)F)cc2Cl)c(=O)n([C@H](C)C2CC2)n1	13	
COC[C@H](C1CC1)n1nc(C)nc(Nc2c(Cl)cc(OC)cc2Cl)c1=O	7.2	
CCOc1ccc(Nc2nc(C)nn([C@@H](C)C3CC3)c2=O)c(C(F)(F)F)n1	23	
Cc1nc(Nc2cc(C(F)(F)F)c(C#N)cc2Cl)c(=O)n(C(C)C2CC2)n1 (configuration not stated)	3300	
Cc1nc(Nc2c(Cl)cc(OC(F)(F)F)cc2Cl)c(=O)n(C(C)C2CC2)n1 (configuration not stated)	39	
COc1ccc(Nc2nc(C)nn([C@@H](C)C3CC3)c2=O)c(C(F)(F)F)n1	12	
Cc1nc(Nc2c(Cl)cc(OC(F)F)cc2Cl)c(=O)n(C(C)C2CC2)n1 (configuration not stated)	9.9	
CCC(C1CC1)n1nc(C)nc(Nc2cc(C)c(C#N)cc2C)c1=O (configuration not stated)	9.3	
COc1ccc(Nc2nc(C)nn(C(C)C3CC3)c2=O)c(C(F)(F)F)n1 (configuration not stated)	6.7	
Cc1nc(Nc2cc(Cl)c(C#N)cc2Cl)c(=O)n(C(C)C2CC2)n1 (configuration not stated)	270	
Cc1cn([C@H](C)C2CC2)c(=O)c(Nc2c(Cl)cc(OC(F)F)cc2Cl)n1		Stability [2]: 12%; Stability [3]: 71%
COC[C@@H](C1CC1)n1nc(C)nc(Nc2c(Cl)cc(OC)cc2Cl)c1=O	69	
Cc1nc(Nc2c(C)cc(Cl)cc2Cl)c(=O)n(C(C)C2CC2)n1 (configuration not stated)	33	
Cc1nc(Nc2c(Cl)cc(C(F)(F)F)nc2Cl)c(=O)n(C(C)C2CC2)n1 (configuration not stated)	260	

Compound	IC50 [1] [nM]	further results
COc1cc(Cl)c(Nc2nc(C)nn(C(C)C3CC3)c2=O)c(Cl)c1 (configuration not stated)	15	
Cc1nc(Nc2c(Cl)cc(C#N)c(Cl)c2Cl)c(=O)n(C(C)C2CC2)n1 (configuration not stated)	10	
COCC(C1CC1)n1nc(C)nc(Nc2c(C)cc(OC)cc2C)c1=O (configuration not stated)	51	
CCOc1cc(C)c(Nc2nc(C)nn(C(C)C3CC3)c2=O)cc1C (configuration not stated)	28	
Cc1nc(Nc2cc(C)c(C#N)cc2C)c(=O)n(C(C)C2CC2)n1 (configuration not stated)	60	
CCOc1ccc(Nc2nc(C)nn(C(C)C3CC3)c2=O)c(C(F)(F)F)n1 (configuration not stated)	12	
COCC(C1CC1)n1nc(C)nc(Nc2c(Cl)cc(OC(F)(F)F)cc2Cl)c1=O (configuration not stated)	11	
COC[C@H](C1CC1)n1nc(C)nc(Nc2cc(C)c(OC(F)F)nc2C)c1=O	6.5	
Cc1cc(C)c(Nc2nc(C)nn(C(C)C3CC3)c2=O)c(C)c1 (configuration not stated)	19	
CCOc1ccc(Nc2nc(C)nn([C@H](COC)C3CC3)c2=O)c(C(F)(F)F)n1	27	
COc1nc(C)c(Nc2nc(C)nn(C(C)C3CC3)c2=O)cc1C (configuration not stated)	26	
Cc1nc(Nc2c(Cl)cc(OC(F)F)cc2Cl)c(=O)n([C@@H](C)C2CC2)n1	7.2	
COc1nc(C)c(Nc2nc(C)nn(C(C)C3CC3)c2=O)c(OC)n1 (configuration not stated)	1100	
COc1cc(Nc2nc(C)nn(C(C)C3CC3)c2=O)c(C)cc1C#N (configuration not stated)	94	
Cc1nc(Nc2c(Cl)cc(S(C)(=O)=O)cc2Cl)c(=O)n(C(C)C2CC2)n1 (configuration not stated)	20	
COc1cc(C)c(Nc2nc(C)nn(C(C)C3CC3)c2=O)c(C)c1 (configuration not stated)	68	
COCC(C1CC1)n1nc(C)nc(Nc2cc(C)c(OC)nc2C)c1=O (configuration not stated)	20	
COc1cc(Cl)c(Nc2nc(C)nn([C@@H](C)C3CC3)c2=O)c(Cl)c1	7.5	
CCOc1ccc(Nc2nc(C)nn([C@H](C)C3CC3)c2=O)c(C(F)(F)F)n1	8.6	

More lines, in order of falling IC50 [1], values ahead:

IC50 [1] [nM]	Compound	further results
6.5	CCC(C1CC1)n1nc(C)nc(Nc2cc(C)c(OC)nc2C)c1=O (configuration not stated)	
6.3	COCC(C1CC1)n1nc(C)nc(Nc2c(Cl)cc(OC(F)F)cc2Cl)c1=O (configuration not stated)	
6.3	CCC(C1CC1)n1nc(C)nc(Nc2c(Cl)cc(C(F)(F)F)cc2Cl)c1=O (configuration not stated)	
6.3	COCC(C1CC1)n1nc(C)nc(Nc2c(Cl)cc(OC)cc2Cl)c1=O (configuration not stated)	
5	COc1cc(C)c(Nc2nc(C)nn(C(C)C3CC3)c2=O)cc1C (configuration not stated)	
4.4	COC[C@H](C1CC1)n1nc(C)nc(Nc2c(Cl)cc(OC(F)F)cc2Cl)c1=O	
3.7	CCC(C1CC1)n1nc(C)nc(Nc2ccc(OC)nc2C(F)(F)F)c1=O (configuration not stated)	
3.7	COCC(C1CC1)n1nc(C)nc(Nc2ccc(OC)nc2C(F)(F)F)c1=O (configuration not stated)	
3.6	CCOc1ccc(Nc2nc(C)nn(C(CC)C3CC3)c2=O)c(C(F)(F)F)n1 (configuration not stated)	
3.5	COc1ccc(Nc2nc(C)nn([C@H](C)C3CC3)c2=O)c(C(F)(F)F)n1	Stability [2]: 37%; Stability [3]: 85%
3	CCOc1ccc(Nc2nc(C)nn(C(COC)C3CC3)c2=O)c(C(F)(F)F)n1 (configuration not stated)	Activity [4]: 46%
2.7	CCC(C1CC1)n1nc(C)nc(Nc2cc(C)c(OC)nc2C(F)(F)F)c1=O (configuration not stated)	
2.4	CCOc1ccc(Nc2nc(C)nn([C@@H](COC)C3CC3)c2=O)c(C(F)(F)F)n1	
2.3	COC[C@@H](C1CC1)n1nc(C)nc(Nc2ccc(OC)nc2C(F)(F)F)c1=O	
2.1	CCC(C1CC1)n1nc(C)nc(Nc2c(Cl)cc(OC(F)F)cc2Cl)c1=O (configuration not stated)	
1.1	COCC(C1CC1)n1nc(C)nc(Nc2cc(C)c(OC(F)F)nc2C)c1=O (configuration not stated)	
1.1	COC[C@@H](C1CC1)n1nc(C)nc(Nc2cc(C)c(OC(F)F)nc2C)c1=O	
0.89	CCC(C1CC1)n1nc(C)nc(Nc2cc(C)c(OC)cc2C)c1=O (configuration not stated)	Activity [4]: 64%
